Compound activity: PubChem, The Scripps Research Institute Molecular Screening Center
The list is not random: actives were taken first. Their share in the collection is about 2.3%.
OXTR agonist = agonists of human oxytocin receptor; activation, % at 3 µM; actives 0.32% (n = 320,000); CHO-OTR cells, Fluo-8 calcium fluorescence; normalized: DMSO 0%, oxytocin 100%; P30559;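 active = activation above the mean of all tested compounds plus 3 SD, cutoff set per screening run, cut at about 20% in these data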;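 note: peak over basal fluorescence ratio from a 100 s FLIPR kinetic read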
Target sequence (P30559 whole entry, looked up): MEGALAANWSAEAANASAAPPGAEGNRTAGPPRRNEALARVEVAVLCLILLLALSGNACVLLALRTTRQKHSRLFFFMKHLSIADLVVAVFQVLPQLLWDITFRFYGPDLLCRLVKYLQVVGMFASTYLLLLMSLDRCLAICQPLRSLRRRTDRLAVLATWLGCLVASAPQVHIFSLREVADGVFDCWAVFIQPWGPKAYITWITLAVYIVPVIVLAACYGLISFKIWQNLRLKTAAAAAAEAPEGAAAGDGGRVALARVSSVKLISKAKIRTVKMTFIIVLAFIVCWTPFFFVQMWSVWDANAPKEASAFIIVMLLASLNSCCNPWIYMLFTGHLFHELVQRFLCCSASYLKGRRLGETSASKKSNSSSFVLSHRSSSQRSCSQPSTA
OXTR potentiate = human OXTR potentiation. P30559. CHO-OTR cells, Fluo-8 calcium fluorescence, potentiator mode; 0% = oxytocin EC15, 100% = EC100. activation, % at 3 µM. actives 0.061% (n = 320,000). AID 2445;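 active = activation above that plate's cutoff, the mean activation of tested compounds plus 3 SD, cut at about 6.6% in these data, passing the limit was not always enough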;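 note: 100% uses oxytocin at 75 nM as the full agonist control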
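System: human OTR in CHO cells; Also added: sub-maximal oxytocin, roughly EC15; Timing: compound 6 min at room temperature before oxytocin, 100 s read; Technique: Fluo-8 intracellular calcium fluorescence, ex 470-495, em 515-575 nm; Controls: oxytocin EC15 low and EC100 high; Replication: singlicate.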
V1aR counter = activates human V1a receptor in oxytocin agonist counter-screen; CHO-V1R cells, Fluo-8 calcium fluorescence, agonist mode; 0% DMSO, 100% 3 nM vasopressin; activation, % at 3 µM; actives 0.25% (n = 320,000); AID 2797;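 active = activation above the mean activation of all tested compounds plus 3 SD, per screening run, cut at about 20% in these data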;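 note: signal is peak over basal fluorescence ratio across a 100 second FLIPR read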
TAAR1 antag = antagonists of human TAAR1; Q96RJ0; CHO RD-HGA16 TAAR1, Fluo-8 calcium fluorescence, antagonist; inhibition, % at 3 µM; actives 1.5% (n = 360,000); AID 624466;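 active = inhibition above a per-plate cutoff, the mean inhibition of test compounds on that plate plus 3 SD, cut at about 49% in these data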;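 note: 0% = DMSO plus EC80 beta-PEA response and 100% = DMSO alone without agonist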
Target sequence (Q96RJ0 whole entry, looked up): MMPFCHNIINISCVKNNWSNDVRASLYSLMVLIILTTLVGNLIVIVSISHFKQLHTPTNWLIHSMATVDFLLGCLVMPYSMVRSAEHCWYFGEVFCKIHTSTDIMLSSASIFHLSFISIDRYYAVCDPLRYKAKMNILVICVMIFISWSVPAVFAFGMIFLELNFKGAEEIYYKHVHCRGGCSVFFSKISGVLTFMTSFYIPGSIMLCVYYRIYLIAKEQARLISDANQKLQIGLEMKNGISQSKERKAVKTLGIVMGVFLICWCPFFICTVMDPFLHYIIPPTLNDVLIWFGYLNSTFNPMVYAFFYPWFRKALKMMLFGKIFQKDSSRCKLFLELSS
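Material: CHO RD-HGA16 cells bearing hTAAR1; compound dosing: one-point dosing, 3 µM nominal final; schedule: dye loading 75 min at 37 °C, then 30 min room temperature; measured by: calcium fluorescence with Fluo-8; control set: vehicle and agonist controls; replication: n of 1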
TAAR1 agonist = human TAAR1 agonism | CHO RD-HGA16 TAAR1, Fluo-8 calcium fluorescence; vehicle wells 0%, saturating PEA agonist 100% | activation, % at 3 µM | AID 624467 | actives 0.99% (n = 360,000);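 active = activation above the mean activation of all test compounds in the run plus 3 SD, cut at about 38% in these data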
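Benchmarks: low control DMSO, high control PEA (EC100); System: CHO RD-HGA16 cells carrying human TAAR1 plus Gα16; Detection: Fluo-8 fluorescence, 5 s baseline then 140 s kinetic read; Schedule: 17-24 h plating, Fluo-8 75 min 37 °C, 30 min RT; Read-out basis: % activation from peak over basal fluorescence ratio, DMSO-to-PEA scaled.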
TAAR1 ag conf = confirmation of human TAAR1 agonists. shares compounds with TAAR1 agonist. actives 82% (n = 2,400). activation, % at 3 µM. CHO RD-HGA16 TAAR1, Fluo-8 calcium fluorescence; scaled: DMSO 0%, maximal phenethylamine 100%;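 active = activation above a cutoff set at the run's mean compound activation plus 3 SD, cut at about 39% in these data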
Ga16 nonsel ag = nonselective agonist in parental cells, TAAR1 agonist counter-screen. CHO-Ga16 parental, Fluo-8 calcium fluorescence; normalized to maximal ATP response, DMSO zero. shares compounds with TAAR1 agonist. activation, % at 3 µM. actives 50% (n = 2,400);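 active = activation above the run cutoff, the mean activation over all tested wells plus 3 SD, cut at about 12% in these data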;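 note: 0% = DMSO wells and 100% = maximal ATP response on the peak over basal ratio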
TAAR1 desensitize = human TAAR1 agonist that also desensitizes the receptor; shares compounds with TAAR1 agonist; CHO RD-HGA16 hTAAR1, Fluo-8 calcium, beta-PEA response inhibition; inhibition, % at 3 µM; actives 46% (n = 2,400); AID 651951;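 active = inhibition above the run cutoff, the mean inhibition of all test compounds plus 3 SD, cut at about 49% in these data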;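 note: beta-PEA stimulus applied at its EC80; loss of beta-PEA calcium signal after compound pretreatment read as receptor desensitization; 0% = DMSO with beta-PEA at EC80 and 100% = DMSO alone without agonist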
Ga16 antag count = counter-screen for TAAR1 agonists: nonselective Ga16 antagonists | shares compounds with TAAR1 agonist | actives 39% (n = 2,400) | inhibition, % at 3 µM | CHO-Ga16 ATP-induced calcium, Fluo-8 fluorescence;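 active = inhibition above the plate's mean compound inhibition plus 3 SD, computed per plate, cut at about 22% in these data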;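 note: 0% = EC80 ATP with DMSO and 100% = DMSO wells without ATP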
The depositor's hits bear a star; . = no result given.

SMILES	OXTR agonist	OXTR potentiate	V1aR counter	TAAR1 antag	TAAR1 agonist	TAAR1 ag conf	Ga16 nonsel ag	TAAR1 desensitize	Ga16 antag count
Cc1c(C(=O)N2CCCCCC2)c(S(=O)(=O)NCc2ccccc2Cl)c(C)n1C	0.1	-1.1	0.5	-5.2	1.4	.	.	.	.
COC(=O)c1ccc(N2C(c3cccc(OC)c3)=Cc3ccc(F)cc3C2c2c(C)[nH]c3ccccc23)cc1 (stereo unspecified)	.	.	.	-8.6	1.1	.	.	.	.
O=c1ccnc(NCCc2ccccc2)[nH]1	-0.1	-1.9	2.0	.	.	.	2.1	.	6.4
CCCCC1(C)NC(=O)N(CC(=O)Nc2ccc(Cl)cc2C)C1=O (stereo unspecified)	1.2	-0.1	1.8	-4.9	1.0	.	.	.	.
N#C/C(=C/c1ccc(N2CCCCC2)o1)C(=O)Nc1ccc(Cl)cc1	197.2*	-10.4	225.3*	108.6*	312.3*	127.3*	165.7*	95.6*	92.2*
CCCCn1c(N)c(N(CCOC)C(=O)c2cc(Cl)nc3ccccc23)c(=O)[nH]c1=O	0.0	6.0	0.1	-2.7	0.2	.	.	.	.
CC(Sc1cccc[n+]1[O-])C(=O)NC1CCCCC1C (stereo unspecified)	1.0	1.1	2.3	-20.8	6.0	.	.	.	.
COc1cc2c(-c3ccc(O)cc3)nc3c(c(C)nn3-c3ccccc3)c2cc1OC	2.9	-5.2	7.3	50.3*	40.5*	21.8	14.4*	49.0*	38.4*
Cc1ccc(C(=O)c2ccccc2C(=O)OCC(=O)NCC2CCCO2)cc1 (stereo unspecified)	-1.3	4.8	-0.2	-2.3	-0.2	.	.	.	.
CN(CC(=O)Nc1cccc(F)c1)C(=O)c1ccc(C2SCCS2)cc1	6.8	-17.4	7.5	13.3	2.3	.	.	.	.
O=C(O)c1cc(Nc2cc(Cl)c3nonc3c2[N+](=O)[O-])ccc1O	0.0	-7.9	-0.5	-6.0	1.9	.	.	.	.
CCOC(=O)/C(=C/c1cn(C)c2ccccc12)NC(=O)c1ccccc1	-1.8	-0.4	-0.6	-7.2	7.5	.	.	.	.
COc1ccccc1Cn1c(C)c(C(=O)NCc2ccc(C#N)cc2)sc1=O	.	.	.	94.3*	133.6*	106.0*	69.1*	78.3*	44.9*
CCC(C)C(NC(=O)C1CCC(=O)N1C(=O)OCc1ccccc1)C(=O)NC(Cc1ccccc1)C(N)=O (stereo unspecified)	0.9	5.4	-0.3	-4.2	-3.4	.	.	.	.
CC(=O)c1cccc(NC(=S)NC(=O)Cc2ccc(Cl)cc2)c1	26.4*	-25.0	20.9*	57.0*	94.3*	105.6*	59.0*	84.5*	47.5*
COc1ccc(N2CCN(Cc3nc(-c4ccc(Cl)cc4Cl)no3)CC2)cc1	-0.8	-2.2	0.8	5.1	-1.2	.	.	.	.
CCOc1ccc(NC(=O)N2CCc3ccccc3C2)cc1	-1.6	1.6	-0.1	-3.2	50.7*	54.2*	-0.4	12.3	12.3
Clc1ccc2nc(N3CCNCC3)nc(-c3ccccc3)c2c1	3.8	-4.2	0.3	-4.8	56.6*	58.1*	28.5*	33.7	14.4
COC(=O)[C@]12CCCCC=C1N(Cc1ccco1)C(=O)[C@H](CC(=O)NCCc1ccccc1OC)C2	.	.	.	9.1	50.6*	31.0	2.7	25.7	20.2
O=C(NCC1CCCO1)c1ccc(NC(=O)c2ccc(Br)cc2)cc1 (stereo unspecified)	-0.2	-5.9	1.8	-30.9	78.0*	95.2*	8.2	71.4*	6.6
O=C(Cc1ccc(Cl)cc1)NC(=S)Nc1ccccc1N1CCOCC1	1.4	-16.9	13.5	52.0*	64.9*	71.7*	44.1*	57.1*	33.6*
CSc1ncnc2c1ncn2CCCNCc1ccccc1	.	.	.	-2.2	0.6	.	.	.	.
C/C(=N\NC(N)=O)c1ccccc1Cl	0.5	-0.8	0.4	-12.1	1.0	.	.	.	.
CCOC(=O)c1ccc(NC(=S)NCCc2ccccc2F)cc1	6.8	-7.4	7.9	36.7	70.2*	88.6*	10.9	86.0*	33.4*
COc1cccc(C(=O)N[C@H](C(=O)N2CCC[C@H]2C(=O)NCCc2ccccc2Cl)c2ccccc2)c1	.	.	.	52.2*	56.3*	91.3*	2.8	83.9*	17.1
SMILES	OXTR agonist	OXTR potentiate	V1aR counter	TAAR1 antag	TAAR1 agonist	TAAR1 ag conf	Ga16 nonsel ag	TAAR1 desensitize	Ga16 antag count
CC1CCc2sc(C(=O)N=Nc3c(O)[nH]c4ccccc34)cc2C1 (stereo unspecified)	-1.1	-7.2	-0.1	.	.	.	.	.	.
COc1cc(N=c2ssnc2Cl)c(OC)cc1Cl	-0.4	-1.8	5.2	29.0	58.6*	49.1*	38.1*	33.6	32.8*
CN1CCN(Cc2coc3c(Cl)cc(Cl)cc3c2=O)CC1	0.8	-3.6	0.0	-21.2	3.0	.	.	.	.
Cc1noc(C)c1COC(=O)c1cccc(S(=O)(=O)N2CCOCC2)c1	2.1	0.3	1.6	16.2	48.4*	3.3	1.2	-0.6	7.7
COc1ccc(CC(=O)NC(=S)NNC(=O)COc2c(C)cccc2C)cc1	5.1	-4.0	0.8	52.5*	94.1*	93.1*	61.0*	63.6*	47.1*
O=C(NCCc1ccccc1)C(=O)NCC1OCCN1S(=O)(=O)c1ccc2c(c1)OCCO2 (stereo unspecified)	-0.1	-14.1	2.3	32.8	58.4*	77.0*	5.7	58.1*	20.7
Cc1ccccc1C(=O)NNc1ccc(-c2csnn2)cc1	1.1	-4.4	-1.7	-8.4	3.4	.	.	.	.
Cc1cc(/C=C2/SC(=O)NC2=O)c(C)n1-c1ccc(N2CCOCC2)cc1	8.4	-11.0	14.2	27.9	53.8*	60.0*	38.0*	29.8	24.1*
O=C(O)c1ccc(N/N=C/C=C/c2ccccc2[N+](=O)[O-])cc1	6.6	-2.6	4.8	47.8	65.5*	51.1*	21.1*	53.0*	35.5*
O=C(C(=O)N1CCN(C(=O)OCc2ccccc2)CC1)c1cccnc1	.	.	.	22.7	0.0	.	.	.	.
COc1ccc(CN2C(=O)C(C)Nc3ncnc(N4CCN(c5ccccc5)CC4)c32)cc1 (stereo unspecified)	2.4	-4.9	2.8	1.4	13.8	.	.	.	.
O=C(N[C@H](C(=O)N1CCC[C@H]1C(=O)NCCc1ccccc1Cl)C1CCCCC1)c1cccs1	.	.	.	.	.	.	4.2	.	11.2
CC(=O)c1ccc(NC(=O)CN2C(=O)CCC2=O)cc1	0.9	0.8	0.7	4.4	4.5	.	.	.	.
CCc1noc(C)c1C(=O)NNC(=O)c1ccccc1Cl	0.6	2.2	0.4	-15.6	1.6	.	.	.	.
